Assay [1] deals with T1, Serine/threonine-protein kinase TAO2 (Homo sapiens) (UniProt Q9UL54).
T1 sequence (whole entry): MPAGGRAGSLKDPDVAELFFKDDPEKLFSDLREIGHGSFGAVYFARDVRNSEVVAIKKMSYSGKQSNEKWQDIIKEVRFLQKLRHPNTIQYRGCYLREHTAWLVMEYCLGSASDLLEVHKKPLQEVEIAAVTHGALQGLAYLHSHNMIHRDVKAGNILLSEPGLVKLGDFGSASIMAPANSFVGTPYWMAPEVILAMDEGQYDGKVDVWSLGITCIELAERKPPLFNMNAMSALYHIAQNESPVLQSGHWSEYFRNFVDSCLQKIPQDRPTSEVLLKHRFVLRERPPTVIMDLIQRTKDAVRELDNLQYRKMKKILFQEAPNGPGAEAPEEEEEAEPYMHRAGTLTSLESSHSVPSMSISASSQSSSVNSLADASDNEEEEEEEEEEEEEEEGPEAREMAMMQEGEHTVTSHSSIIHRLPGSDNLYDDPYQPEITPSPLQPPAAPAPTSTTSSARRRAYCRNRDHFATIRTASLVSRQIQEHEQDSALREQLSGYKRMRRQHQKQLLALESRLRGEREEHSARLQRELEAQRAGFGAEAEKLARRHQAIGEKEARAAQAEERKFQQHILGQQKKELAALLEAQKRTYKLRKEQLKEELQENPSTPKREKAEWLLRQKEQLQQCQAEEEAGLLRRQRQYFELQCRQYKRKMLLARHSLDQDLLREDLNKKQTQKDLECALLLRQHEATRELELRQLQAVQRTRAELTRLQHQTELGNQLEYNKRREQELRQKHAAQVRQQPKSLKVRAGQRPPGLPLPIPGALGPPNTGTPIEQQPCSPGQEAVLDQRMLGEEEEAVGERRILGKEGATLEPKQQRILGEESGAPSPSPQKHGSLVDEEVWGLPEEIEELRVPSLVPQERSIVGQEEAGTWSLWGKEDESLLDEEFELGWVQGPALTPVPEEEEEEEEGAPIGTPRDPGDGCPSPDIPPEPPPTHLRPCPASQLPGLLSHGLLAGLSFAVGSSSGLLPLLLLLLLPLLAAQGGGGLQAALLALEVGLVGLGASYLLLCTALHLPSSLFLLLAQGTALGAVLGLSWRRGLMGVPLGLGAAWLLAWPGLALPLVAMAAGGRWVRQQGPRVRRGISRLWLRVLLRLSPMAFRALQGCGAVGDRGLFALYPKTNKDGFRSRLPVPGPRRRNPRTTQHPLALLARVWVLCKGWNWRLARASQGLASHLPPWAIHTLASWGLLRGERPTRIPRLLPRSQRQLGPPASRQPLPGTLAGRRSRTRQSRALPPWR
Description: Inhibition of TAOK2 (unknown origin) at 1 uM relative to control. The following applies: values are per cent of control. A digest of the protocol: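 KinomeSCAN competitive binding panel of 100 kinases; compounds tested at 1 µM in duplicate; read-out is percent […] control.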

For assay [2], the target named is Dual specificity tyrosine-phosphorylation-regulated kinase 1A (Homo sapiens) (UniProt Q13627). Description: Inhibition of DYRK1A (unknown origin) at 1 uM relative to control; values are per cent of control.
For assay [3], the target named is T2, Serine/threonine-protein kinase Chk1 (Homo sapiens) (UniProt O14757).
T2 sequence (whole entry): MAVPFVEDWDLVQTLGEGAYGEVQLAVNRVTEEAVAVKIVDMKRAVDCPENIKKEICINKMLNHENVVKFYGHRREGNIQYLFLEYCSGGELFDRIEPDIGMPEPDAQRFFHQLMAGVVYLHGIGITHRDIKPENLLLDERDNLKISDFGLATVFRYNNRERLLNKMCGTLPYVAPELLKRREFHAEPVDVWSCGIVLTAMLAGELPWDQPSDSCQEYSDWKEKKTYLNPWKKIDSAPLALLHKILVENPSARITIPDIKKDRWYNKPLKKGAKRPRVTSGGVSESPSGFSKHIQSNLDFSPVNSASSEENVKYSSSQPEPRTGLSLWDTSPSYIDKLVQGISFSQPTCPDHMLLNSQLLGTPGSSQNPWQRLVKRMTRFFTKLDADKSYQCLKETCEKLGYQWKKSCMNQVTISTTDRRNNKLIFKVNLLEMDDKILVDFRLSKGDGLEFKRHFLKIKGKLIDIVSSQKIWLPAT
Description: Inhibition of CHEK1 (unknown origin) at 1 uM relative to control; values are per cent of control.

The target in assay [4] is T3, Ephrin type-B receptor 3 (Homo sapiens) (UniProt P54753).
T3 sequence (whole entry): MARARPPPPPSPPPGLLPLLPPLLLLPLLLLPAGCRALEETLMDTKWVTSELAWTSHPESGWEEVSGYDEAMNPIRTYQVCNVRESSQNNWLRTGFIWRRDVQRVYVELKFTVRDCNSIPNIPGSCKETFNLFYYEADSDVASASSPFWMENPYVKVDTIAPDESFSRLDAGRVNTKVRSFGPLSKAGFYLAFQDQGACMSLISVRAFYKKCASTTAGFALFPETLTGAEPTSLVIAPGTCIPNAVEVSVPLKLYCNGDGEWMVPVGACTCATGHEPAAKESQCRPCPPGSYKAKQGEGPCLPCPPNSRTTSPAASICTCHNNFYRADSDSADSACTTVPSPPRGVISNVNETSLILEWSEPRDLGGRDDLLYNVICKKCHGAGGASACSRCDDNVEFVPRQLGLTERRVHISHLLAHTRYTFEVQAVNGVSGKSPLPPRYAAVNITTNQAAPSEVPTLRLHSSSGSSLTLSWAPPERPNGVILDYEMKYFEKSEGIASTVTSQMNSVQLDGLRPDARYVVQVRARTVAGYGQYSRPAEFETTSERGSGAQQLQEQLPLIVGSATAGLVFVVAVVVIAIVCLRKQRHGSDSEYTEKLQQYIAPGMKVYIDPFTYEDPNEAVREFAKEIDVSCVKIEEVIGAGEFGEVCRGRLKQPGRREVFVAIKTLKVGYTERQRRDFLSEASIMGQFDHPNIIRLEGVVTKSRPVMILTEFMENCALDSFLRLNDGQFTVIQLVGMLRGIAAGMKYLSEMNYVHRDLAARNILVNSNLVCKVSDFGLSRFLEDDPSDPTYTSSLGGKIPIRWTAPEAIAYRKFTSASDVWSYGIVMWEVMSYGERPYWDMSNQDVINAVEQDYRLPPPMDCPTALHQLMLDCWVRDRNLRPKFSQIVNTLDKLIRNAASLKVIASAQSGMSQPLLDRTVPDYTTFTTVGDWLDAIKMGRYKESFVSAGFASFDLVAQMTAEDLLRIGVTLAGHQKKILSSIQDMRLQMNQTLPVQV
Description: Inhibition of EPHB3 (unknown origin) at 1 uM relative to control; values are per cent of control.

Assay [5] has as its target Glycogen synthase kinase-3 beta (Homo sapiens) (UniProt P49841). Description: Inhibition of GSK3B (unknown origin) at 1 uM relative to control; values are per cent of control.

The structures appear in SMILES notation.

Sequence of Glycogen synthase kinase-3 beta (Homo sapiens) (P49841 whole entry, looked up): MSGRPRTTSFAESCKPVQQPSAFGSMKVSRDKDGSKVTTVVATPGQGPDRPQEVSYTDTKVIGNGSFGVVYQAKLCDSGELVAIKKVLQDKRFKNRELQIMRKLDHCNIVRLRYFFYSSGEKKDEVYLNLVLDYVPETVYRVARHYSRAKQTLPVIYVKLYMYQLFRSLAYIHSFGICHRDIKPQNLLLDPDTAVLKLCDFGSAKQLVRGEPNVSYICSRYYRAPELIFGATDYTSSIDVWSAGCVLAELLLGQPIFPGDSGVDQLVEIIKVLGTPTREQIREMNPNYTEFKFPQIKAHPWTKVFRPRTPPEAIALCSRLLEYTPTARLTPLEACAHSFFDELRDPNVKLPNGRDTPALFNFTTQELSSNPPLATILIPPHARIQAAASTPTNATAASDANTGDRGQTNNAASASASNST

Regarding `CCOC(=O)c1sc(-c2ccncc2)nc1O`, the residual binding, % of control in assay [1] was found to be 100%. Further, the residual activity was found to be 100% in assay [2], 100% in assay [3], 71% in assay [4] and 100% in assay [5].

In the case of `NC(=O)c1sc(-c2ccnc(N)n2)nc1-c1ccc(Cl)cc1Cl`, in assay [1], the residual binding, % of control was 55%. For the same compound, the residual activity in assay [2] worked out at 0.1%; in assay [3] it was 100%; in assay [4], 86%; in assay [5] it was 6.4%.

The compound `COc1ccc(-c2nc(-c3ccnc(N)n3)sc2C(N)=O)c(Cl)c1` registered a residual binding, % of control in assay [1] of 25%. For the same compound, the residual activity in assay [2] stood at 0.2%; in assay [3] it was 78%; in assay [4], 97%; in assay [5], 6.8%.

The values are drawn from ChEMBL document CHEMBL3259739, “Synthesis and structure-activity relationship of trisubstituted thiazoles as Cdc7 kinase inhibitors” (Eur J Med Chem, 2014).
